Results on 48 sequences are retold here after the EternaBench riboswitch data.

This data set deals with MS2 coat protein. Nature of the data set: apparent Kd, MS2 coat protein; higher = weaker binding; RNA-MaP array; FMN 200 µM where present. An outline of the steps: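 Each design was made on Illumina sequencing-chip clusters by stalled E. coli RNA polymerase and titrated with SNAP-549-labelled MS2 coat protein from 0.7 or 1.5 nM, doubling to 3 µM, in the absence and then the presence of constant ligand. The buffer was 100 mM Tris-HCl pH 7.5, 80 mM KCl, 4 mM MgCl2, BSA, DTT, yeast tRNA and Tween-20. The apparent Kd is the median of filtered per-cluster fits of binding curves, with green signal normalised to red-channel RNA signal and control-cluster median Fmax.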

Setting [1] is: designed as: ON switch for flavin mononucleotide, no ligand.
Where [2] appears, read: ligand present: flavin mononucleotide, designed as: ON switch for flavin mononucleotide.
[3] abbreviates: designed as: OFF switch for flavin mononucleotide, no ligand.
The mark [4] stands for this setting: ligand present: flavin mononucleotide, designed as: OFF switch for flavin mononucleotide.

“UUAGAAUUGCAAGGAUAUCUUAUUUAGAUAGUAAGAGAAGGUGCUUUAUAGUUACAUGAGGAUCACCCAUGUAUUUCUUUUUAU”: the “apparent Kd” value under setting [1] worked out at 0.0231 µM and the “apparent Kd” value under setting [2] worked out at 0.0197 µM.
Consider “GAUCCACAUGAGGAUCACCCAUGUGAGGAUAUGAUACUAUGUACUUCGGUACAUAGUAUCAGAAGGCACAGGUC”, for which the “apparent Kd” value stood at 0.0514 µM under setting [3] and 0.16 µM under setting [4].
For “AAUUAUUGAUGAGGAUAUUGUGGUGAAACACCACAAGAAGGCAUUAUACACAUGAGGAUCACCCAUGUGAGCCUGAUGCUUAUG”, the “apparent Kd” value was 0.0167 µM under setting [3] and 0.0212 µM under setting [4].
“GAUAAGCUAGGAUAUACAUAUUAUUUAAUAUCCUCAUUAAUACAUGAGGAUCACCCAUGUAGAAGGAGCAAUAG”: the “apparent Kd” value by setting is: under setting [3], 0.127 µM; under setting [4], 0.272 µM.
As to “GUGACGAAUGUAGGAUAUGCUGAGGAAUACUCAGCAGAAGGACAUGAGGAUCACCCAUGUCAUCCUUAUAAUAAAUAACGUCAC”, the “apparent Kd” value under setting [3] is 0.0126 µM and the “apparent Kd” value under setting [4] came to 0.0181 µM.
For “UAGGUGUGAGGAUAUGGUAAAGAAAAGAUGAUGAAAGAACUCCAGAAGGCACAUGAGGAUCACCCAUGUAGAUG”, the “apparent Kd” value is, setting by setting: under setting [3], 0.0263 µM; under setting [4], 0.0545 µM.
Consider “UGUCGGAGCAGAGGAUAUUACAUGAGGAUCACCCAUGUAUGAACCAAUAGCUGGAAACAGCAAUGUAAGAAGGCUGCUCCGAGA”, for which the “apparent Kd” value under setting [3] is 0.0133 µM and the “apparent Kd” value under setting [4] turned out to be 0.196 µM.
In the case of “CAUAUAGUUUGAGGAUAUUCAUGCACUGUAUACGGAGAAGGCAAACUAUCAUGUGGACAUGAGGAUCACCCAUGUAGUGACCAG”, the “apparent Kd” value runs as follows: under setting [1], 0.0542 µM; under setting [2], 0.041 µM.
On to “AGAAACUACGAGAAGGACAUGUGGUCCUUCAAAAACAUGAGGAUCACCCAUGUAGGAUAUCGUAGUUUCAGGAUCGUGAGAUCA”, for which the “apparent Kd” value under setting [3] turned out to be 0.0376 µM and the “apparent Kd” value under setting [4] was determined as 0.0228 µM.
The matching figures for “UUUUAACAUGAGGAUCACCCAUGUGAGGAUAUCGAAAUUUAUAUUUAUAUUUAUAAUACGAGAAGGCACAUUUU”: 0.0803 µM and 0.0936 µM.
Take “UUGUACUAGGGAGGAUAUGGGAAGAUACAUGAGGAUCACCCAUGUUUAAGAAUGCCGAGAGGCAACUAGAAGGCCCUAGUACCU”: the “apparent Kd” value reads like this: under setting [1], 0.473 µM; under setting [2], 0.0194 µM.
On to “UUUAUUUAGGCAGGAUAUACAUGUAUAUAUAUUUCUUUAUAUCUUAUUACAUGAGGAUCACCCAUGUAGAAGGGCCUUCUUAUC”, for which the “apparent Kd” value was 0.0301 µM under setting [3] and 0.0345 µM under setting [4].
The matching figures for “UUUUAACAUGAGGAUCACCCAUGUGAGGAUAUCGAAAUUUAUAUUAAUAUUAAUUAUACGAGAAGGCACAUUUU”: 0.0836 µM and 0.0828 µM.
Regarding “GACCGCGAGGAAGGAUAUGGAGCCUUAUUGGCUCCAGAAGGUCCAUAAAGGACAUGAGGAUCACCCAUGUGGUGAGAAGCGGUC”, the “apparent Kd” value came to 2.07 µM under setting [1] and 0.179 µM under setting [2].
As to “ACAUGAGGAUCACCCAUGUUAUCAGGGACUUCAAUUAUUUGUAGAAGGAUGUUUUCUUGUUAGUCAUAGGAUAUACAAUUAAAU”, the “apparent Kd” value under setting [3] was found to be 0.016 µM and the “apparent Kd” value under setting [4] turned out to be 0.0153 µM.
On to “UGUUGUAUUACAGGAUAUCUAUUAGUUUUAUAUAGAGAAGGGUAUUCACAUGAGGAUCACCCAUGUAUAUACGAGGAAGUUGUG”, for which the “apparent Kd” value was found to be 0.0434 µM under setting [1] and 0.0455 µM under setting [2].
The corresponding values for “GGUACCAUCACAGGAUAUGCUAUCCUUUGGGUAGCAGAAGGGUGAUAACAUGAGGAUCACCCAUGUGGUACCGGGCGUGAGCCC” are 1.03 µM and 0.197 µM.
The matching figures for “AAUAAACUCACAGGAUAUAGCAGAGGUCGCUUGAACUUACAGGCGACGAGGCUAGAAGGGUGACCACAUGAGGAUCACCCAUGU”: 1.19 µM and 0.135 µM.
The corresponding values for “GUGAAGAUAGCAGGAUAUCUAUUUCCUACAUGAGGAUCACCCAUGUAGGUGAUUAGCCGAGUAAAGGAGAAGGGCUAUCUUUAC” are 0.00662 µM and 0.00581 µM.
On to “GCUGGAAAAGGAUAUACAUAACGUGCGUCAGCACGAGGCCUACAUGAGGAUCACCCAUGUAGAAGGUUUCCAGC”, for which the “apparent Kd” value amounted to 0.0171 µM under setting [3] and 0.0259 µM under setting [4].
Take “ACCGAAUGAACAUGAGGAUCACCCAUGUACAGGAAACUGAAUGAGGAUAUCGAUAGCAAAGCUAUCGAGAAGGCAUGGGUCGGU”: the “apparent Kd” value reads like this: under setting [1], 0.285 µM; under setting [2], 0.0697 µM.
Regarding “AAGAAGUAAGGAUAUGGCCGGGUCCCUGGGUUUGGACCCGGCUAGAAGGUACAUGAGGAUCACCCAUGUAAGAA”, the “apparent Kd” value reads like this: under setting [3], 0.0147 µM; under setting [4], 0.0155 µM.
As to “UUACUAUAACAGAAGGCUAAAUAAUAUAUAAAUGGAGGAUAUGUUACAUGAGGAUCACCCAUGUUUCACCCACAUGAGGAUCAC”, the “apparent Kd” value worked out at 0.0137 µM under setting [3] and 0.042 µM under setting [4].
Consider “UCGAUCGGAGGAUAUGCUAAUGCAACUACUGCAGUUUCAAAACAUGAGGAUCACCCAUGUAGAAGGCCGAUAUA”, for which the “apparent Kd” value is 0.017 µM under setting [3] and 0.0156 µM under setting [4].
The matching figures for “UUCCCAAGUGCAGGAUAUGCUUCACCGACCUCAGCAGAAGGGCACAUGAGGAUCACCCAUGUGGCAAAAGUACACAGCAAGCUG”: 0.00774 µM and 0.011 µM.
In the case of “GAGUAGUUGGGAGGAUAUCGAUUGUUAUAGAAUCGAGAAGGUUCUAACAUGAGGAUCACCCAUGUAGGACUAUUCCUGUGUAUC”, the “apparent Kd” value was 0.0718 µM under setting [1] and 0.0654 µM under setting [2].
Take “AAUUAUUUACAGAAGGAGUAAGAUUAUGUAUUACUAGGAUAUGUUCACAUGAGGAUCACCCAUGUCAAAGUAGGUUUUUUAUGU”: the “apparent Kd” value turned out to be 0.0124 µM under setting [3] and 0.0123 µM under setting [4].
As for “AUGCGGUCAGGAUAUGCAUGGCGGGACUUGCGUCGUGGCGUGGAGAAGGGACAUGAGGAUCACCCAUGUGGAGU”, the “apparent Kd” value amounted to 0.079 µM under setting [3] and 0.0452 µM under setting [4].
The matching figures for “AGUAGAUCAGGAUAUACGUGAAAGGUCAAAGUGUCCAAUAUACAUGAGGAUCACCCAUGUAGAAGGGAUCUACA”: 0.0248 µM and 0.111 µM.
The matching figures for “AAAAUGUGAGGAUAUCACGGAGCUCCGCGUGACGGAGCUCCUGAGAAGGCACAUGAGGAUCACCCAUGUCCUGU”: 0.0513 µM and 0.316 µM.
The matching figures for “AAGUCGUGAGGAUAUACAUGGAUAUACAUUUAUGUAGACCUACAUGAGGAUCACCCAUGUAGAAGGCACGAAUA”: 0.0454 µM and 0.115 µM.
With “GGAUAGGACAGAGGAUAUACGUGCUUGAGAUACUAGCAAAAUUUCCUCACAUGAGGAUCACCCAUGUAGAAGGCUGUCCUAUCG”, the “apparent Kd” value by setting is: under setting [3], 0.0202 µM; under setting [4], 0.436 µM.
The corresponding values for “UGUCGGAGUAGAGGAUAUUACAUGAGGAUCACCCAUGUAUGAACCAAUAGCUGGAAACAGCAAUGUAAGAAGGCUGCUCCGACA” are 0.00891 µM and 0.11 µM.
For “UGAUAGGACAGAGGAUAUACGGCUAGGAGAUACUAGCCACUAUUCCUCACAUGAGGAUCACCCAUGUAGAAGGCUGUCCUAUCU”, the “apparent Kd” value came out at 0.0164 µM under setting [3] and 0.119 µM under setting [4].
Regarding “GUAGUAUUAAGUUCAUAAUAUAGGAUAGAAGGUGAAAAUUUGACAUGAGGAUCACCCAUGUAAUUCAAGGAUAUGUAGUAACUC”, the “apparent Kd” value under setting [1] came to 0.0977 µM and the “apparent Kd” value under setting [2] was determined as 0.0801 µM.
With “GGUUGUCAUCGUCAUCCUUUCCGUACAUGAGGAUCACCCAUGUAGGAUAUGCUGCUCUCGGUGUGGCAGAAGGGCGUGUGUCUU”, the “apparent Kd” value reads like this: under setting [3], 0.017 µM; under setting [4], 0.0187 µM.
The matching figures for “GUUUGACAUGAGGAUCACCCAUGUGAGGAUAUACGAGUAGCUGCUAGGUAGUUAGUAUGUAGAAGGUGCGUGUU”: 0.0756 µM and 0.071 µM.
The corresponding values for “CUGGAUCACGCAGGAUAUUACAUGAGGAUCACCCAUGUCAGGACUGCAAUAUCGUCUCCUCGUUGUGAGAAGGGCGGAAUCAUU” are 0.0146 µM and 0.0263 µM.
For “GUAGCAUACGGAGGAUAUGUAGGAUCUACAUGAGGAUCACCCAUGUCAAGGACAGAAGGCCGUAUGCUACAAGAGCGAAAGCUC”, the “apparent Kd” value is 0.0116 µM under setting [1] and 0.00579 µM under setting [2].
The matching figures for “CGCUACUACCAGAAGGACAUGAGGAUCACCCAUGUAGGAUAUGGGUUACACGUUCCUGUGUUAAGUUACUACGCUACGUAUGCG”: 0.419 µM and 0.0202 µM.
For “AUCAGCUCGUCAGGAUAUAAGUCACUGCGUCAGCAGUGUGGUAAGAUCACAUGAGGAUCACCCAUGUAGAAGGGACGAGCUGAU”, the “apparent Kd” value turned out to be 0.0118 µM under setting [3] and 0.0467 µM under setting [4].
The corresponding values for “GGAUAGGACAGAGGAUAUAGGUGCUAGAGAUACUAGCAAAAUUUCCUCACAUGAGGAUCACCCAUGUAGAAGGCUGUCCUAUCG” are 0.0115 µM and 0.0254 µM.
The corresponding values for “GCCAGAGCAGGAUAUUCAAUAUUCCACAUGAGGAUCACCCAUGUCCUGCGAAAGCAGGAGGGAGAAGGGCUCUGGC” are 0.0694 µM and 0.0255 µM.
The corresponding values for “UAUAUUUAUGUAGGAUAUGGUAUAUAAAAUAUACCAGAAGGACAUGAGGAUCACCCAUGUAUGAAAUUCCAUAAUAACCGUGUA” are 0.0111 µM and 0.0122 µM.
With “AUAAUUUUAUAUAUCUUAUUUAUCAGAAGGCAUAACAUGAGGAUCACCCAUGUAUAUUAUUGUUAUGAGGAUAUGAUUUAGUUA”, the “apparent Kd” value stood at 0.0101 µM under setting [3] and 0.0583 µM under setting [4].
“UCCUUUAAUACAGGAUAUGUUAUUAUACAGUUGUUUGCUUAUUACUUUAUAACAGAAGGGUAGAACAUGAGGAUCACCCAUGUA”: the “apparent Kd” value under setting [1] amounted to 0.076 µM and the “apparent Kd” value under setting [2] was found to be 0.05 µM.
The corresponding values for “CUAGAUAUGUAAGGAUAUAUAGUGGAAUACACUAUAGAAGGUAUGUGAGAACAUGAGGAUCACCCAUGUCAUUGGAUAUCUAGA” are 0.0337 µM and 0.0376 µM.
On to “GAAGCACACAUUAACAUGAGGAUCACCCAUGUCAAAAGACAUGAGGAUAUGGAUCUGAAGAAGAUCCAGAAGGCAUUGUGCUAA”, for which the “apparent Kd” value runs as follows: under setting [1], 0.388 µM; under setting [2], 0.0256 µM.
